Screening results deposited in PubChem BioAssay by several laboratories.
Compounds with a hit are over-represented: about 1.7% of the library has one in this group of screens.
T cell modulator: modulators of CD8 T cell-vesicle binding, primary screen, mouse 2C CD8+ T cells, flow cytometry; 2C CD8+ T cell-vesicle binding; stronger effect = lower value; response (vesicle binding), % at 7 µM; actives 0.068% (n = 330,000); AID 2052, 2009;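 active = response, share of CD8 T cells binding vesicles, and their 90th percentile fluorescence all below set limits, cut at about 80% in these data, passing the limit was not always enough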;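 note: values below 100% mean blocked vesicle binding to the CD8+ T cells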
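Assay system – 2C mouse CD8+ T cells · Also added – QL9-loaded Drosophila micro-vesicles · Timing – Cell–vesicle co-incubation 1.5 h at 37 °C, staining 20 min on ice · Signal – flow cytometry of vesicle-bound cells · Measure – percent CD8+ FL2 mean versus row control · Controls – Peptide-free naked vesicles (low) and QL9 vesicles with 0.7% DMSO vehicle (high)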
Vif imaging: HIV Vif self-association inhibitors, primary screen, imaging, HEK293T, single point; HEK293T cells, Vif self-association by quenched fluorescence, 24 h; inhibition, % at 7.49 µM; actives 0.35% (n = 340,000); AID 602346, 2012; in the data active = inhibition above about 50%, passing the limit was not always enough; inconclusive = no clear call, values can overlap the other calls; inactive = below about 31%
DSG3 Ab inh: inhibitors of pemphigus antibody binding to DSG3, primary screen, biochemical, bead-based, flow cytometry, scFv-GFP | AID 588358, 2011 | DSG3-coupled beads, scFv-anti-DSG3-GFP binding; stronger effect = lower value | actives 0.48% (n = 310,000) | Desmoglein-3 (Homo sapiens), P32926 | binding (percent of control), % at 10 µM;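 active = binding more than 3 SD below its plate's average and above zero; inconclusive = below that plate limit but binding exactly zero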;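 note: hits lower antibody fragment binding to DSG3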
Myeloid diff MLP: induction of myeloid progenitor differentiation, primary screen, cell-based, flow cytometry, MLPCN library. actives 1% (n = 360,000). AID 624256, 2012. ER-HoxA9 myeloid progenitors, lysozyme-GFP differentiation. calls only at 10 µM;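 active = normalized GFP-positive differentiation at or above the plate's own cutoff, the solvent-only control mean plus 3 SD; inconclusive = no clear call, values can overlap the other calls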;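 note: cells exposed to compound for four days before flow analysis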
* hit, by the source's call; i = inactive; u = inconclusive; x = not tested or not shown; + = active, no number; ! = not active in a repeat.

SMILES	T cell modulator	Vif imaging	DSG3 Ab inh	Myeloid diff MLP
CC(C)(C)c1ccc(OCCCC(=O)Nc2ccc(S(N)(=O)=O)cc2)cc1	195	-22	89	+
O=C(Nc1ccccc1C(=O)N1CCCCCC1)c1ccccc1	186	71*	109	i
O=C(Nc1nc(-c2ccccn2)cs1)c1cc(S(=O)(=O)N2CCOCC2)ccc1F	359	-9	91	+
O=C(NCCc1ccc(Cl)cc1)c1ccc2nc[nH]c2c1	217	-4	93	i
Nc1ncnc2c1ncn2C1OC(C(=O)NC2CC2)C(O)C1O (configuration not stated)	493	160*	88	i
CC(=O)c1cc(CC=C(C)C)c(O)cc1O	498	0	102	i
COC(=O)[C@@]1(Sc2ccc(C)cc2)CC(=O)N(c2ccccc2)[C@@H]1c1ccccc1	x	x	x	i
COC(=O)[C@@]1(Cc2ccc(F)cc2)[C@H]2c3cc(C(=O)N(C)C)n(CCc4c[nH]c5ccc(O)cc45)c3C[C@H]2CN1C(=O)c1ccccc1	x	x	x	i
COc1cc(C(=O)N2CCN(S(=O)(=O)c3cccc(F)c3)CC2)ccc1OCC(=O)N1CCOCC1	571	8	87*	i
O=S(=O)(NCc1ccccc1)c1ccc(S(=O)(=O)N(Cc2cccs2)CC2CCCO2)cc1 (configuration not stated)	160	x	90*	i
Cc1cccc(C)c1NC(=O)C1(C)CSCC(=O)N1CCc1ccccc1 (configuration not stated)	x	x	x	i
COc1ccccc1CNc1nc(NC(C)C)nc2cc(-c3ccccc3)sc12	x	-14	x	+
C=CCN1C(=O)/C(=C/c2cccs2)S/C1=N\S(=O)(=O)c1ccc(F)cc1	87	3	90	+
CN(CCc1ccccc1)C(=O)c1[nH]c(C(F)(F)F)nc1-c1ccccc1	x	x	x	i
Fc1ccc(-c2cc(-c3nnc4n3CCCCC4)c3ccccc3n2)cc1	234	1	98	i
COc1ccc(-c2cc(C(=O)NCCc3ccccc3)no2)cc1OC	259	x	75*	i
COc1ccc(OC)c(/C=N/NC(=S)NCCc2ccccc2)c1	208	x	62*	i
C/C(N)=C(/C#N)C(=O)CSc1nnc(-c2ccc(OC(F)F)cc2)o1	i	7	80*!	i
CC1(C)C(O)=C(c2nc3ccccc3[nH]2)C(=N)N1c1ccccc1	318	-14	98	+
Cc1cc(-c2nnc(SCC(=O)Nc3ccccc3F)n2N)n[nH]1	174	-4	101	i
N#Cc1cc(Sc2ccccn2)c([N+](=O)[O-])cc1C#N	330	2	113	+
N#C/C(C(=O)NCc1ccccc1)=C1/N=C(NC(=O)c2cccs2)c2ccccc21	326	-2	85*	+
C/C(Cl)=C/Cn1c(N2CCCC2)nc2c1c(=O)n(C)c(=O)n2C	200	-10	99	+
O=C1COc2ccc(C(=O)c3ccccc3C(=O)NCc3ccco3)cc2N1	153	10	101	i
CCOC(=O)c1cc(Br)c(=O)n2ccccc12	214	2	110	i
SMILES	T cell modulator	Vif imaging	DSG3 Ab inh	Myeloid diff MLP
Cc1ccc(NC(=S)NC2CCN(Cc3ccccc3)CC2)cc1	390	-1	91	i
COCc1cc(C)nc(SCC(=O)Nc2ccc3c(c2)n(C)c(=O)n3C)c1C#N	606	x	97	i
COc1ccc2oc(C(=O)N3CCN(S(=O)(=O)c4c(C)c(C)cc(C)c4C)CC3)c(C)c2c1	x	5	109	i
CCOC(=O)C1=C[C@@H](c2ccccc2)N(S(=O)(=O)c2ccc(C)cc2)[C@H]1c1cccc(Cl)c1	x	x	x	i
COc1ccc(S(=O)(=O)N(C)C[C@@H]2OCc3cn(nn3)CCCC(=O)N([C@@H](C)CO)C[C@H]2C)cc1	x	-1	110	i
COCCn1c(-c2ccco2)csc1=Nc1cccnc1	188	0	96	i
Cc1cccc(C=Nc2ccc3c4c(cccc24)CC3)c1O	159	x	x	+
Cc1ccc(NC(=O)c2cc(S(=O)(=O)N3CCCC3)cn2C)cc1C	399	-6	18*	i
O=C(NC1CCS(=O)(=O)C1)c1cccnc1 (configuration not stated)	27*	x	x	x
Cc1ccc(CONC(=O)/N=C/N(C)C)cc1	292	63*	101	i
COc1ccc(C(c2nnnn2-c2ccc(OC)cc2)N2CCN(C/C=C/c3ccccc3)CC2)cc1 (configuration not stated)	x	5	x	i
CCN(CC)C(=O)C1=C(C)N(CCCOC)C(=O)C(CC(=O)NCc2cccs2)C1 (configuration not stated)	x	1	x	i
CN1C(=O)C(C)(C)c2cc(S(=O)(=O)N3CCCCCC3)ccc21	520	88*	101	i
COc1ccc(NC(=O)Nc2ccccc2SC)c(OC)c1	332	8	-6.3*	i
O=C(CO)C(O)C(O)C(O)CO (configuration not stated)	402	-4	x	+
Nc1ccc(C(=O)N/N=C\C=C\c2ccc([N+](=O)[O-])cc2)cc1	657	-1	44*	i
Cc1ccc2nc3n(c(=O)c2c1)-c1ccccc1C(=O)NC3Cc1ccc(O)cc1 (configuration not stated)	0	x	x	x
Cc1ccc(C(=O)N(CC(=O)NC2CCCC2)Cc2cccs2)s1	647	-20	76*	i
CCN(CC)C(=O)CSc1nnc2nnc3cc(OC)ccc3n12	165	-5	98	+
CC1(C)CC(=O)C/C(=N\NC(=O)Cc2ccccc2)C1	286	5	119	i
Cc1ccccc1NC(=O)Cc1nc(COC(=O)c2ccc(S(C)(=O)=O)c([N+](=O)[O-])c2)cs1	314	-1	98	+
COc1ccc(S(=O)(=O)N2CCN(C(=O)CNC(=O)c3ccc4c(c3)OCO4)CC2)cc1	554	13	101	i
N#C/C(=C\c1ccccc1)C(=O)NC1CC1	165	4	104	i
CC(C)N1CC(O)=C(c2nc3ccccc3[nH]2)C1=N	456	-3	112	i
COc1ccccc1C(O)c1ncc(-c2cccc(C(F)(F)F)c2)[nH]1 (configuration not stated)	x	-2	x	i
O=C(O)c1ccccc1C(=O)Nc1ccc(Oc2ccc3ccccc3c2)cc1	235	45	100	+
CCCN(CC(=O)Nc1ccccc1C)C(=O)CSc1ccccc1C	430	31	x	i
COc1cccc(S(=O)(=O)N(C)C[C@@H]2OCc3cnnn3CCCC(=O)N([C@@H](C)CO)C[C@H]2C)c1	x	12	x	i
Cc1nc2c(cnn2-c2ccccc2Cl)c(=O)n1-c1ccc(N2CCC(C)CC2)cc1	142	11	98	+
Cc1ccc(S(=O)(=O)N2CCN(Cc3csc(C)n3)CC2)cc1	322	2	x	+
